Laboratory results from ChEMBL document CHEMBL1132240, “Design and synthesis of modified quinolones as antitumoral acridones” (J Med Chem, 1999).

Assays:
[1] = tested on: P388; experiment: Cytotoxic activity Murine Lymphocytic Leukemia P388 Concentration of agent required to reduce cell viability by 90%; type: functional; conditions: Mus musculus
Summary of the method: (§1)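 Modified MTT assay. Cells seeded per well with graded drug: CHO 2.5 × 10^3, B16 5 × 10^3, P388 and LLC 10^4, HL-60 and LoVo 5 × 10^4. After 68 h, MTT (2.5 mg/mL) added for 4 h at 37 °C. Formazan dissolved in DMSO and A550 read. Inhibition taken as fractional A550 decrease vs control. IC50/IC90 from Chou's median-effect equation.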

[2] = tested on: P388; experiment: Cytotoxic activity against Murine Lymphocytic Leukemia P388 Concentration of agent required to reduce cell viability by 50%; type: functional, cell-based; conditions: Mus musculus; summary of the method: as §1
[3] = tested on: LoVo; experiment: Cytotoxic activity against solid tumor, LoVo, (human colon adenocarcinoma) Concentration of agent required to reduce cell viability by 50%; type: functional, cell-based; summary of the method: as §1
[4] = tested on: Lewis lung carcinoma cell line; experiment: Cytotoxic activity against solid tumor LLC(Lewis lung carcinoma), concentration of agent required to reduce cell viability by 90%; type: functional; conditions: Mus musculus; summary of the method: as §1
[5] = tested on: Lewis lung carcinoma cell line; experiment: Cytotoxic activity against solid tumor LLC(Lewis lung carcinoma), concentration of agent required to reduce cell viability by 50%; type: functional, cell-based; conditions: Mus musculus; summary of the method: as §1
[6] = tested on: HL-60; experiment: Cytotoxic activity against Human promyelocytic Leukemia HL-60 Concentration of agent required to reduce cell viability by 90%; type: functional; summary of the method: as §1
[7] = tested on: CHO; experiment: Cytotoxic activity against solid tumor, CHO (Chinese hamster ovaric carcinoma) Concentration of agent required to reduce cell viability by 90%; type: functional; conditions: Cricetulus griseus; summary of the method: as §1
[8] = tested on: B16; experiment: Cytotoxic activity against solid tumor, B16 (murine melanoma) Concentration of agent required to reduce cell viability by 50%; type: functional, cell-based; conditions: Mus musculus; summary of the method: as §1
[9] = tested on: LoVo; experiment: Cytotoxic activity against solid tumor, LoVo, (human colon adenocarcinoma) Concentration of agent required to reduce cell viability by 90%; type: functional; summary of the method: as §1
[10] = tested on: CHO; experiment: Cytotoxic activity against solid tumor, CHO (Chinese hamster ovaric carcinoma) Concentration of agent required to reduce cell viability by 50%; type: functional, cell-based; conditions: Cricetulus griseus; summary of the method: as §1
[11] = tested on: HL-60; experiment: Cytotoxic activity against Human promyelocytic Leukemia HL-60 Concentration of agent required to reduce cell viability by 50%; type: functional, cell-based; summary of the method: as §1
[12] = tested on: B16; experiment: Cytotoxic activity against solid tumor, B16 (murine melanoma) Concentration of agent required to reduce cell viability by 90%; type: functional; conditions: Mus musculus; summary of the method: as §1
[13] = tested on: HL-60; experiment: (§2) Relative cytotoxicity against human promyelocytic leukemia(HL-60) cells; type: functional
Summary of the method: (§3)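 Second-stage assay on HL-60 (5 × 10^4/well) and soybean-agglutinin-negative mononuclear marrow cells (5 × 10^5/well) from six healthy donors. Four wells per concentration, 48 h at 37 °C, then [125I]iododeoxyuridine plus fluorodeoxyuridine for 18 h. Inhibition from fractional uptake decrease; IC50/IC90 by median-effect equation. Ranges are antilog(mean log ± 2SD); ratios use mean antilogs.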

[14] = Ratio of cytotoxicity of compound towards bone marrow sample and to that of HL-60 was determined as IC50BM/IC90HL; type: functional; summary of the method: as §3
[15] = tested on: CHO; experiment: Cytotoxic activity against solid tumor, CHO (Chinese hamster ovaric carcinoma) concentration of agent required to reduce cell viability by 90%; type: functional; conditions: Cricetulus griseus; summary of the method: as §1
[16] = tested on: B16; experiment: Cytotoxic activity against solid tumor, B16 (murine melanoma) concentration of agent required to reduce cell viability by 50%; type: functional, cell-based; conditions: Mus musculus; summary of the method: as §1
[17] = tested on: LoVo; experiment: Cytotoxic activity against solid tumor, LoVo, (human colon adenocarcinoma) concentration of agent required to reduce cell viability by 90%; type: functional; summary of the method: as §1
[18] = tested on: HL-60; experiment: Cytotoxic activity against human promyelocytic leukemia HL-60 concentration of agent required to reduce cell viability by 50%; type: functional, cell-based; summary of the method: as §1
[19] = species: Homo sapiens; experiment: Relative cytotoxicity against human bone marrow samples; type: functional; summary of the method: as §3
[20] = Ratio of cytotoxicity of compound towards bone marrow sample and to that of HL-60 was determined as IC90BM/IC90HL; type: functional; summary of the method: as §3
[21] = tested on: P388; experiment: Cytotoxic activity against murine lymphocytic leukemia P388 concentration of agent required to reduce cell viability by 50%; type: functional, cell-based; conditions: Mus musculus; summary of the method: as §1
[22] = tested on: HL-60; experiment: as §2; type: functional, cell-based; summary of the method: as §3
[23] = tested on: P388; experiment: Cytotoxic activity against murine lymphocytic leukemia P388 concentration of agent required to reduce cell viability by 90%; type: functional; conditions: Mus musculus; summary of the method: as §1
[24] = tested on: LoVo; experiment: Cytotoxic activity against solid tumor, LoVo, (human colon adenocarcinoma) concentration of agent required to reduce cell viability by 50%; type: functional, cell-based; summary of the method: as §1
[25] = tested on: HL-60; experiment: Cytotoxic activity against human promyelocytic leukemia HL-60 concentration of agent required to reduce cell viability by 90%; type: functional; summary of the method: as §1
[26] = Ratio of cytotoxicity of compound towards bone marrow sample and to that of HL-60 was determined as IC50BM/IC50HL; type: functional; summary of the method: as §3
[27] = tested on: HL-60; experiment: Relative cytotoxicity against Human promyelocytic Leukemia(HL-60) cells; Value is in range, activity expressed as IC90; type: functional; summary of the method: as §3
[28] = Ratio of antilog(mean log IC50 in bone marrow sample) and antolog(mean log IC50) in HL-60); type: functional; summary of the method: as §3
[29] = Ratio of antilog(mean log IC50 in bone marrow sample) and antolog(mean log IC90) in HL-60); type: functional; summary of the method: as §3
[30] = species: Homo sapiens; experiment: Relative cytotoxicity against Human bone marrow samples; Value is in range, activity expressed as IC50; type: functional; summary of the method: as §3
[31] = species: Homo sapiens; experiment: Relative cytotoxicity against Human bone marrow samples; Value is in range, activity expressed as IC90; type: functional; summary of the method: as §3
[32] = Ratio of antilog(mean log IC90 in bone marrow sample) and antolog(mean log IC90) in HL-60); type: functional; summary of the method: as §3
[33] = tested on: HL-60; experiment: Relative cytotoxicity against Human promyelocytic Leukemia(HL-60) cells; Value is in range, activity expressed as IC50; type: functional, cell-based; summary of the method: as §3
[34] = tested on: P388; experiment: In vivo antitumor activity against Murine P388 Leukemia at 60 mg/kg dose;(Median survival time of treated mice)/(median survival time of controls) x100; type: functional, Mus musculus
Summary of the method: (§4)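 Female BD2F1 mice (8 weeks, 20-22 g), eight per group, given 10^5 P388 cells ip on day 0. From 24 h later, drug was given ip once daily for 9 days as a micronized suspension in 0.5% carboxymethylcellulose. Deaths were recorded daily over a 33-day study. %T/C = median survival time of treated / median survival time of controls × 100; >125 taken as significant.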

[35] = tested on: P388; experiment: In vivo antitumor activity against Murine P388 Leukemia at 20 mg/kg dose;(Median survival time of treated mice)/(median survival time of controls) x100; type: functional, Mus musculus; summary of the method: as §4
[36] = tested on: P388; experiment: In vivo antitumor activity against Murine P388 Leukemia at 6.67 mg/kg dose;(Median survival time of treated mice)/(median survival time of controls) x100; type: functional, Mus musculus; summary of the method: as §4

Compound | IC90 [1] | IC50 [2] | IC50 [3] | IC90 [4] | IC50 [5] | IC90 [6] | IC90 [7] | IC50 [8] | IC90 [9] | IC50 [10] | IC50 [11] | IC90 [12] | also measured
CCN(CC)CCn1c2cc(N3CCSCC3)c(N)cc2c(=O)c2c(O)cc(O)cc21 | 19 µM | 8.8 µM |  |  |  |  |  |  |  |  |  |  | 
CCN(CC)CCn1c2cc(NC)c(N)cc2c(=O)c2c(O)cc(O)cc21 | 7 µM | 3.9 µM | 26 µM | 64 µM | 23 µM | 27 µM | 36 µM | 3.8 µM | 44 µM | 8.2 µM | 9.7 µM | 24 µM | 
CCN(CC)CCn1c2cc(N3CCCC3)c(N)cc2c(=O)c2c(O)cc(O)cc21 | 21 µM | 9.7 µM |  |  |  | > 100 µM |  |  |  |  | 96 µM |  | 
CCn1c2cc(N3CCN(C)CC3)c(N)cc2c(=O)c2c(O)cc(OC)cc21 |  |  |  | 11 µM | 9.3 µM |  |  |  |  | 6 µM |  | 12 µM | IC90 [13]: 22.9 µM; Ratio [14]: 0.4; IC90 [15]: 11 µM; IC50 [16]: 8.6 µM; IC90 [17]: 15 µM; IC50 [18]: 17 µM; IC50 [19]: 10.7 µM; IC90 [19]: 89.1 µM; Ratio [20]: 2.7; IC50 [21]: 2.9 µM; IC50 [22]: 19.1 µM; IC90 [23]: 8.9 µM; IC50 [24]: 10 µM; IC90 [25]: 24 µM; Ratio [26]: 0.4
CCn1c2cc(N3CCN(C)CC3)c(N)cc2c(=O)c2c(O)cc(O)cc21 | 13 µM | 4.6 µM | 17 µM | 17 µM | 11 µM | 34 µM | 19 µM | 9.9 µM | 47 µM | 5.8 µM | 23 µM | 19 µM | IC90 [27]: 42.6 µM; Ratio [28]: 0.1; Ratio [29]: 0.1; IC50 [30]: 3.27 µM; IC90 [31]: 20.3 µM; Ratio [32]: 0.5; IC50 [33]: 27.7 µM; T/C [34]: 132%; T/C [35]: 116%; T/C [36]: 115%
CCN(CC)c1cc2c(cc1N)c(=O)c1c(O)cc(O)cc1n2CC | 50 µM | 24 µM |  |  |  | 58 µM |  |  |  |  | 24 µM |  | 
CCN(CC)CCn1c2cc(OC)c(N)cc2c(=O)c2c(O)cc(O)cc21 | 5.9 µM | 2.8 µM | 11 µM | 32 µM | 10 µM | 27 µM | 20 µM | 3.4 µM | 36 µM | 5.6 µM | 8.2 µM | 11 µM | 
CCN(CC)CCn1c2cc(N3CCN(C)CC3)c(N)cc2c(=O)c2c(OC)cc(OC)cc21 |  |  |  |  |  |  |  |  |  |  |  |  | IC50 [18]: 8.3 µM; IC50 [21]: 3.4 µM; IC90 [23]: 5.8 µM; IC90 [25]: 17 µM
CCn1c2cc(Cl)c(N)cc2c(=O)c2c(O)cc(O)cc21 | 13 µM | 1.6 µM | 15 µM | > 100 µM | 16 µM | 74 µM | 71 µM | 2.8 µM | > 100 µM | 5.8 µM | 13 µM | 28 µM | IC90 [27]: 97.5 µM; Ratio [28]: 0.6; Ratio [29]: 0.1; IC50 [30]: 7.08 µM; IC90 [31]: 74.1 µM; Ratio [32]: 0.5; IC50 [33]: 17 µM
CCn1c2cc(N3CCN(C)CC3)c(N)cc2c(=O)c2c(OC)cc(OC)cc21 |  |  |  |  |  |  |  |  |  |  |  |  | IC50 [18]: 61 µM; IC50 [21]: 16 µM; IC90 [23]: 26 µM; IC90 [25]: 99 µM
CCN(CC)CCNc1cc2c(cc1N)c(=O)c1c(O)cc(O)cc1n2CC | 11 µM | 4.3 µM | 19 µM | 46 µM | 25 µM | 46 µM | 17 µM | 10 µM | 30 µM | 8.1 µM | 19 µM | 38 µM | 
CN1CCN(c2cc3c(cc2N)c(=O)c2c(O)cc(O)cc2n3C)CC1 | 11 µM | 7.2 µM |  |  |  | 39 µM |  |  |  |  | 24 µM |  | 
